Measurements published in ChEMBL document CHEMBL1144395, “Design and synthesis of potent pyridazine inhibitors of p38 MAP kinase” (Bioorg Med Chem Lett, 2005).

Key:
[1] = Inhibitory activity against mitogen-activated protein kinase p38; parameters: species or system Homo sapiens
THP-1 = assay: Inhibitory concentration against TNF-alpha production in THP-1 cells; assay type: functional, cell-based; conditions: Homo sapiens
[2] = Inhibitory activity against c-Jun N-terminal kinase 3 (JNK3); parameters: species or system Homo sapiens
Cell line = assay: Inhibitory concentration against LPS-induced release of TNF-alpha in human whole blood; assay type: functional, cell-based
Rattus norvegicus = species on record: Rattus norvegicus; assay: Effective dose against rat collagen-induced arthritis (CIA) model; assay type: functional
Mus musculus = species on record: Mus musculus; assay: Effective dose against murine LPS challenge model; assay type: functional
In short: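 Oral dosing to BALB/c mice (n = 5) 1 h before intravenous LPS ([…]); blood taken 90 min after LPS, serum TNF-α measured by ELISA; % inhibition = [(vehicle control − compound)/(vehicle control)] × 100; ED50 derived from this inhibition.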

Ki [1]	IC50 (THP-1)	Ki [2]	IC50 (Cell line)	Structure (SMILES)	ED50 (Rattus norvegicus)	ED50 (Mus musculus)
20.4 nM	110 nM	598 nM		CC(C)N[C@H](CNc1cc(-c2ccncc2)c(-c2cccc3ccccc23)nn1)Cc1ccccc1		
31.8 nM	552 nM	72.5 nM		O=C(CO)N1CCN(c2cc(-c3ccncc3)c(-c3cccc4ccccc34)nn2)C[C@@H]1Cc1ccccc1		
56.2 nM	40.2 nM	> 10000 nM	1830 nM	N[C@H](CNc1cc(-c2ccncn2)c(-c2cccc(C(F)(F)F)c2)nn1)Cc1ccccc1		
65.9 nM	661 nM	211 nM		O=C(CO)N[C@H](CNc1cc(-c2ccncc2)c(-c2cccc3ccccc23)nn1)Cc1ccccc1		
179 nM	251 nM	> 10000 nM		CC(N)(CNc1cc(-c2ccncn2)c(-c2cccc(C(F)(F)F)c2)nn1)Cc1ccccc1 (centres undefined)		
29.7 nM	63.6 nM	650 nM	547 nM	CC(C)C[C@H]1CN(c2cc(-c3ccncc3)c(-c3cccc4ccccc34)nn2)CCN1		
7.3 nM	67.6 nM	160 nM	240 nM	c1ccc(C[C@H]2CN(c3cc(-c4ccncc4)c(-c4cccc5ccccc45)nn3)CCN2)cc1	2.7 mg/kg	1.28 mg/kg
1.8 nM	92.2 nM	1060 nM	948 nM	N[C@H](CNc1cc(-c2ccncc2)c(-c2cccc3ccccc23)nn1)Cc1ccc(F)cc1		
10.2 nM	93.4 nM	> 10000 nM		CC(Nc1nccc(-c2cc(C3CCNCC3)nnc2-c2cccc(C(F)(F)F)c2)n1)c1ccc(F)cc1 (centres undefined)		
2.1 nM	21.5 nM	2970 nM	5850 nM	C[C@H](Nc1cc(-c2cc(C3CCNCC3)nnc2-c2cccc(C(F)(F)F)c2)ccn1)c1ccccc1		
709 nM	1290 nM	> 10000 nM		O=C(CNc1nccc(-c2cc(C3CCNCC3)nnc2-c2cccc(C(F)(F)F)c2)n1)c1ccccc1		
1770 nM	1240 nM	> 10000 nM		O=C(CNc1nccc(-c2cc(C3CCNCC3)nnc2-c2cccc(C(F)(F)F)c2)n1)c1ccc(F)cc1		
7 nM	50.1 nM	735 nM	165 nM	N[C@H](CNc1cc(-c2ccncc2)c(-c2cccc3ccccc23)nn1)Cc1ccccc1		
1.6 nM	5.3 nM	1580 nM	1560 nM	C[C@H](Nc1nccc(-c2cc(C3CCNCC3)nnc2-c2cccc(C(F)(F)F)c2)n1)c1ccccc1		
9.2 nM	5.5 nM	81.5 nM		c1ccc(C[C@@H](CNc2cc(-c3ccncc3)c(-c3cccc4ccccc34)nn2)N2CCCC2)cc1		
